Assay results reported in ChEMBL document CHEMBL3286094, “Synthesis and biological evaluation of novel bisbenzimidazoles as Escherichia coli topoisomerase IA inhibitors and potential antibacterial agents” (J Med Chem, 2014).
Converted amounts (≈) assume the structure as drawn. The source made the active and inactive calls. The rule behind the calls is not given here.

What was measured:
[1] = species on record: Homo sapiens; assay: Inhibition of human DNA topoisomerase-1B using supercoiled pHOT1 plasmid DNA as substrate assessed as inhibition of DNA relaxation at 100 uM after 30 mins by agarose gel electrophoresis
[2] = tested on: Escherichia coli; assay: Bactericidal activity against chloroamphenicol/ampicillin/kanamycin/trimethoprim/ciprofloxacin/nalidixic acid-resistant Escherichia coli 85 by agar plating method; assay type: functional
[3] = tested on: Escherichia coli; assay: Antibacterial activity against ampicillin/ciprofloxacin/gentamicin/tetracycline-resistant Escherichia coli 555 assessed as growth inhibition after 18 to 24 hrs by broth microdilution method; assay type: functional
[4] = tested on: Escherichia coli; assay: Antibacterial activity against Escherichia coli ATCC 25922 assessed as growth inhibition after 18 to 24 hrs by broth microdilution method; assay type: functional
[5] = tested on: Escherichia coli; assay: Bactericidal activity against Escherichia coli ATCC 25922 by agar plating method; assay type: functional
[6] = tested on: Escherichia coli; assay: Antibacterial activity against ciprofloxacin-resistant Escherichia coli 72 assessed as growth inhibition after 18 to 24 hrs by broth microdilution method; assay type: functional
[7] = tested on: Escherichia coli; assay: Antibacterial activity against ampicillin/chloramphenicol/ciprofloxacin/gentamicin/tetracycline-resistant Escherichia coli 401 assessed as growth inhibition after 18 to 24 hrs by broth microdilution method; assay type: functional
[8] = tested on: Escherichia coli; assay: Antibacterial activity against cefazolinl/ampicillin/piperacillin/cefuroxime/cefepime/cefotaxime/tetracycline/trimethoprim-resistant Escherichia coli KK16 isolated from water source assessed as growth inhibition after 18 to 24 hrs by broth microdilution method
[9] = tested on: Escherichia coli; assay: Antibacterial activity against chloramphenicol/ampicillin/kanamycin/trimethoprim/ciprofloxacin/nalidixic acid-resistant Escherichia coli 132 assessed as growth inhibition after 18 to 24 hrs by broth microdilution method; assay type: functional
[10] = tested on: Escherichia coli; assay: Bactericidal activity against ampicillin/tetracycline/piperacillin-resistant Escherichia coli WB31 isolated from water source by agar plating method
[11] = tested on: Escherichia coli; assay: Bactericidal activity against ampicillin/chloramphenicol/tetracycline/trimethoprim/ciprofloxacin-resistant Escherichia coli KK45 isolated from water source by agar plating method
[12] = tested on: Escherichia coli; assay: Antibacterial activity against Escherichia coli DH5[alpha] assessed as growth inhibition after 18 to 24 hrs by broth microdilution method; assay type: functional
[13] = tested on: Escherichia coli; assay: Bactericidal activity against multidrug-resistant Escherichia coli IS 54 isolated from water source by agar plating method; details: IS 54, Water
[14] = tested on: Escherichia coli; assay: Antibacterial activity against ampicillin/kanamycin/trimethoprim/tetracyclin/ciprofloxacin/nalidixic acid-resistant Escherichia coli 81 assessed as growth inhibition after 18 to 24 hrs by broth microdilution method; assay type: functional
[15] = tested on: Escherichia coli; assay: Antibacterial activity against ampicillin/trimethoprim/cefazolinl/piperacillin/cefuroxime/cefoxitine/cefepime/cefotaxime-resistant Escherichia coli KP21 isolated from water source assessed as growth inhibition after 18 to 24 hrs by broth microdilution method
[16] = tested on: Escherichia coli; assay: Antibacterial activity against ampicillin/tetracycline-resistant Escherichia coli IP18 isolated from water source assessed as growth inhibition after 18 to 24 hrs by broth microdilution method
[17] = tested on: Escherichia coli; assay: Antibacterial activity against ampicillin/chloramphenicol/tetracycline/trimethoprim/ciprofloxacin-resistant Escherichia coli KK45 isolated from water source assessed as growth inhibition after 18 to 24 hrs by broth microdilution method
[18] = tested on: Escherichia coli; assay: Bactericidal activity against cefazolinl/ampicillin/piperacillin/cefuroxime/cefepime/cefotaxime/tetracycline/trimethoprim-resistant Escherichia coli KK16 isolated from water source by agar plating method
[19] = tested on: Escherichia coli; assay: Antibacterial activity against tetracycline/trimethoprim-resistant Escherichia coli IST isolated from water source assessed as growth inhibition after 18 to 24 hrs by broth microdilution method
[20] = tested on: Escherichia coli; assay: Antibacterial activity against chloramphenicol/ampicillin/kanamycin/trimethoprim/ciprofloxacin/nalidixic acid-resistant Escherichia coli 151 assessed as growth inhibition after 18 to 24 hrs by broth microdilution method; assay type: functional
[21] = tested on: Escherichia coli; assay: Inhibition of Escherichia coli DNA gyrase using relaxed pHOT1 plasmid DNA as substrate assessed as inhibition of DNA supercoiling up to 100 uM after 30 mins by agarose gel electrophoresis
[22] = tested on: Escherichia coli; assay: Bactericidal activity against cefazolinl/ampicillin/piperacillin/cefuroxime/cefepime/cefotaxime/tetracycline/ciprofloxacin-resistant Escherichia coli NG3 isolated from water source by agar plating method
[23] = tested on: Escherichia coli; assay: Bactericidal activity against ampicillin/trimethoprim/cefazolinl/piperacillin/cefuroxime/cefoxitine/cefepime/cefotaxime-resistant Escherichia coli KP21 isolated from water source by agar plating method
[24] = tested on: Escherichia coli; assay: Antibacterial activity against ampicillin/tetracycline/piperacillin-resistant Escherichia coli WB31 isolated from water source assessed as growth inhibition after 18 to 24 hrs by broth microdilution method
[25] = tested on: Escherichia coli; assay: Bactericidal activity against ampicillin/tetracycline-resistant Escherichia coli IP18 isolated from water source by agar plating method
[26] = tested on: Escherichia coli; assay: Bactericidal activity against Escherichia coli DH5[alpha] by agar plating method; assay type: functional
[27] = tested on: Escherichia coli; assay: Antibacterial activity against ampicillin/trimethoprim/piperacillin-resistant Escherichia coli MKNJ isolated from water source assessed as growth inhibition after 18 to 24 hrs by broth microdilution method
[28] = tested on: Escherichia coli; assay: Antibacterial activity against cefazolinl/ampicillin/piperacillin/cefuroxime/cefepime/cefotaxime/tetracycline/ciprofloxacin-resistant Escherichia coli NG3 isolated from water source assessed as growth inhibition after 18 to 24 hrs by broth microdilution method
[29] = tested on: Escherichia coli; assay: Antibacterial activity against ampicillin/trimethoprim/nalidixic acid-resistant Escherichia coli 118 assessed as growth inhibition after 18 to 24 hrs by broth microdilution method; assay type: functional
[30] = tested on: Escherichia coli; assay: Bactericidal activity against ciprofloxacin-resistant Escherichia coli 72 by agar plating method; assay type: functional
[31] = Inhibition of Escherichia coli DNA topoisomerase-1A using supercoiled pHOT1 plasmid DNA as substrate assessed as inhibition of DNA relaxation after 30 mins by agarose gel electrophoresis
How it was run: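 Supercoiled plasmid DNA incubated with E. coli Topo IA in the presence of compound at […]. Relaxation products were resolved by electrophoresis on 1% agarose gel.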

[32] = tested on: Escherichia coli; assay: Bactericidal activity against chloramphenicol/ampicillin/kanamycin/trimethoprim/ciprofloxacin/nalidixic acid-resistant Escherichia coli 132 by agar plating method; assay type: functional
[33] = tested on: Escherichia coli; assay: Bactericidal activity against ampicillin/chloramphenicol/ciprofloxacin/gentamicin/tetracycline-resistant Escherichia coli 401 by agar plating method; assay type: functional

COc1ccc(-c2nc3ccc(-c4nc5ccc(N6CCN(c7ccncc7)CC6)cc5[nH]4)cc3[nH]2)cc1OC
inhibition [1]: inactive
MBC [2]: 4 µg/mL (≈ 7.52 µM)
MIC50 [3]: 16 µg/mL (≈ 30.1 µM)
MIC90 [3]: 58.6 µg/mL (≈ 110 µM)
MIC50 [4]: 2 µg/mL (≈ 3.76 µM)
MIC90 [4]: 3.7 µg/mL (≈ 6.96 µM)
MBC [5]: 4 µg/mL (≈ 7.52 µM)
MIC50 [6]: 1 µg/mL (≈ 1.88 µM)
MIC90 [6]: 1.6 µg/mL (≈ 3.01 µM)
MIC50 [7]: 1 µg/mL (≈ 1.88 µM)
MIC90 [7]: 1.6 µg/mL (≈ 3.01 µM)
MIC50 [8]: 1 µg/mL (≈ 1.88 µM)
MIC90 [8]: 1.7 µg/mL (≈ 3.2 µM)
MIC50 [9]: 2 µg/mL (≈ 3.76 µM)
MIC90 [9]: 3.7 µg/mL (≈ 6.96 µM)
MBC [10]: 4 µg/mL (≈ 7.52 µM)
MBC [11]: 4 µg/mL (≈ 7.52 µM)
MIC50 [12]: 0.5 µg/mL (≈ 0.941 µM)
MIC90 [12]: 1.8 µg/mL (≈ 3.39 µM)
MBC [13]: 2 µg/mL (≈ 3.76 µM)
MIC50 [14]: 2 µg/mL (≈ 3.76 µM)
MIC90 [14]: 3.1 µg/mL (≈ 5.83 µM)
MIC50 [15]: 2 µg/mL (≈ 3.76 µM)
MIC90 [15]: 3.6 µg/mL (≈ 6.77 µM)
MIC50 [16]: 2 µg/mL (≈ 3.76 µM)
MIC90 [16]: 3.7 µg/mL (≈ 6.96 µM)
MIC50 [17]: 2 µg/mL (≈ 3.76 µM)
MIC90 [17]: 3.7 µg/mL (≈ 6.96 µM)
MBC [18]: 2 µg/mL (≈ 3.76 µM)
MIC50 [19]: 0.5 µg/mL (≈ 0.941 µM)
MIC90 [19]: 0.8 µg/mL (≈ 1.5 µM)
MIC50 [20]: 1 µg/mL (≈ 1.88 µM)
MIC90 [20]: 1.7 µg/mL (≈ 3.2 µM)
inhibition [21]: inactive
MBC [22]: 2 µg/mL (≈ 3.76 µM)
MBC [23]: 4 µg/mL (≈ 7.52 µM)
MIC50 [24]: 2 µg/mL (≈ 3.76 µM)
MIC90 [24]: 3.7 µg/mL (≈ 6.96 µM)
MBC [25]: 4 µg/mL (≈ 7.52 µM)
MBC [26]: 1 µg/mL (≈ 1.88 µM)
MIC50 [27]: 2 µg/mL (≈ 3.76 µM)
MIC90 [27]: 3.7 µg/mL (≈ 6.96 µM)
MIC50 [28]: 1 µg/mL (≈ 1.88 µM)
MIC90 [28]: 1.8 µg/mL (≈ 3.39 µM)
MIC50 [29]: 1 µg/mL (≈ 1.88 µM)
MIC90 [29]: 1.7 µg/mL (≈ 3.2 µM)
MBC [30]: 2 µg/mL (≈ 3.76 µM)
IC50 [31]: 6.2 µM
MBC [32]: 4 µg/mL (≈ 7.52 µM)
MBC [33]: 2 µg/mL (≈ 3.76 µM)
